# Assay outcomes (PubChem BioAssay)
# TRPC4 agonist = activators of mouse TRPC4 channel | Q9QUQ5 | 0.49% of 310,000 active | AID 2237 | B-score at 10 µM | HEK293 TRPC4beta/mu-opioid, Fluo4 calcium fluorescence; active compounds read high;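 active means B-score above 5 SD of library B-scores, and initial fluorescence ratio not above library mean plus 5 SD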;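 further: positive B-score marks a calcium rise read as TRPC4 activation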
#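 Assay system: HEK293 stable line with TRPC4beta plus mu-opioid receptor; schedule: 45 min room-temperature Fluo4 loading, 110 s read; technique: kinetic Fluo4 calcium fluorescence; evaluation: integrated baseline-normalised fluorescence ratio, converted to per-well B score; controls: buffer (low) and maximal DAMGO (high)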
# TRPC6 inhibitor = blocks the mouse TRPC6 cation channel; Q61143; HEK293-TRPC6, membrane potential dye, ACh-evoked depolarization; active compounds read low; B-score at 10 µM; 1.1% of 310,000 active;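 active means B-score under library mean minus 3 SD, initial fluorescence not abnormally high, positive integrated signal ratio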;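 further: B-score derived from integrated fluorescence ratio over the kinetic read; more negative B-score means stronger inhibition of depolarization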
# Target sequence (Q61143 whole entry, looked up): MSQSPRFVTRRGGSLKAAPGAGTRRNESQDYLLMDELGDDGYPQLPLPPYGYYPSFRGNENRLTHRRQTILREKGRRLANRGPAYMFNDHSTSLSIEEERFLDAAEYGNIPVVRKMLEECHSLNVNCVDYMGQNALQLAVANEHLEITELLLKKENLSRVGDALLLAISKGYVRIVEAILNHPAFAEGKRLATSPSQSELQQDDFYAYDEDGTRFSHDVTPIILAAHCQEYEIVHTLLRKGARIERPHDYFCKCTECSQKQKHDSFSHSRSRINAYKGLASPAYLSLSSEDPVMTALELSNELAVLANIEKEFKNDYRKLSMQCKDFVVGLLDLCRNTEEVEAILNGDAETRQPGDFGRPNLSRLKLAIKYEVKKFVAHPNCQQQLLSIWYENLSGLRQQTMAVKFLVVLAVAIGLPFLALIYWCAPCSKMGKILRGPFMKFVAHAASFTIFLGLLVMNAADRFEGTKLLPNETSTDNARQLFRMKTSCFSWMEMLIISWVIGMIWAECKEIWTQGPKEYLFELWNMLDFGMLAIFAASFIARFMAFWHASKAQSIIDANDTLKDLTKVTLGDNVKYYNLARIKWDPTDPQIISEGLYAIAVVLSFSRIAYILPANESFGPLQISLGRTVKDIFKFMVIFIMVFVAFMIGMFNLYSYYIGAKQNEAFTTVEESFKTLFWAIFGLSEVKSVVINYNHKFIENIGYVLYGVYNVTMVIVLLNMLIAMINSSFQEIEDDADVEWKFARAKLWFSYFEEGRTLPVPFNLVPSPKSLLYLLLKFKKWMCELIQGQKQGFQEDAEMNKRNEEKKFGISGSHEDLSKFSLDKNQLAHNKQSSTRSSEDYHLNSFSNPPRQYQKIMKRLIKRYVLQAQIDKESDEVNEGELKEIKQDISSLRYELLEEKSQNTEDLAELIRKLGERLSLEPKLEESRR
# TRPC4 block = blocks the mouse TRPC4 cation channel; 0.39% of 300,000 active; AID 2247; HEK293 TRPC4beta/mu-opioid, DAMGO-evoked Fluo4 calcium flux; active compounds read low; B-score at 10 µM;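 active means B-score over 3 SD under the library average, no early fluorescence shift, positive overall ratio signal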
#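 Assay system: HEK293 cells with stable TRPC4beta plus mu-opioid receptor expression; Probe or stimulus: DAMGO in two steps, submaximal then maximal; Dosing: single-point compound dosing; Measured by: Fluo4 calcium-dye fluorescence, kinetic read; Read-out basis: B score from integrated Fluo4 fluorescence ratio.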
# Yeast superoxide = lowers age-related superoxide in aged yeast cells. superoxide response (% of plate mean), % at 10 µM. 0.18% of 330,000 active. AID 2690. S. cerevisiae aged cells, superoxide DHE fluorescence; active compounds read low;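 active means superoxide response under a set limit, about three screen SD below normal, cut at about 65% in these data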;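 further: yeast aged for seven days with compound at 30 °C before DHE staining; 100% = average MFI of all compound-treated wells on the plate with controls excluded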
# TRPC4 potent = TRPC4 (mouse) allosteric potentiation; Q9QUQ5; HEK293 TRPC4beta/mu-opioid, DAMGO EC20, Fluo-4 Ca2+ flux; active compounds read high; B-score at 10 µM; 0.42% of 310,000 active; AID 2227;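 active means B-score of calcium response area above 5 SD of library B-scores, with initial fluorescence ratio within 5 SD of library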;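 further: B-score of integrated fluorescence ratio over time as area under calcium response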
# TRPC6 act = activates the mouse TRPC6 cation channel; AID 2550; 0.13% of 310,000 active; B-score at 10 µM; Q61143; HEK293-TRPC6 membrane potential dye fluorescence; active compounds read high;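 active means B-score of the integrated fluorescence ratio above library mean plus 3 SD, and starting fluorescence ratio within library mean plus 5 SD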;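 further: higher score means more depolarization so channel activation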
# TRPC4 sel inh 2 = second selectivity test of TRPC6 inhibitors: effect on mouse TRPC4 | shares compounds with TRPC6 inhibitor | HEK293 TRPC4/MOR, membrane potential dye fluorescence; channel activated by saturating DAMGO dose | inhibition, % at 10 µM | 42% of 920 active;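 active means compounds whose fluorescence signal differed from control wells by over 3 SD, either direction, in both duplicate plates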
# TRPC4 spec = tests whether TRPC6 inhibitors also affect mouse TRPC4 | shares compounds with TRPC6 inhibitor | HEK293 TRPC4/mu-opioid, membrane potential fluorescence | activity change, negative = inhibition, % at 10 µM | 61% of 920 active | AID 2777;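 active means rise or fall in signal beyond 3 SD of buffer-only wells in both replicate plates, either sign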;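 further: integrated kinetic ratio of fluorescence range over baseline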
# HEK293 MPD ctr 2-1 = second check of TRPC6 inhibitor effects in parental HEK293 cells; shares compounds with TRPC6 inhibitor; parental HEK293 membrane potential dye fluorescence; maximal acetylcholine challenge after compound addition; signal change vs control, % at 10 µM; 31% of 920 active; AID 2779;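 active means membrane potential signal moving either way by over 3 SD of the maximum-effect control, in both duplicate plates, meaning non-specific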
# HEK293 MPD ctr-1 = parental HEK293 nonspecific activity of TRPC6 inhibitors. AID 2780. 60% of 920 active. parental HEK293 membrane potential dye fluorescence. shares compounds with TRPC6 inhibitor. membrane potential signal change, % at 10 µM;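 active means membrane potential signal shifting up or down by more than 3 SD of buffer-only wells, on both duplicate plates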
# HEK293 MPD ctr-2 = counter-screen for TRPC6 modulators: effect in parental HEK293 cells; shares compounds with TRPC6 inhibitor; membrane potential dye fluorescence; AID 488924; membrane potential signal change, % at 10 µM; 51% of 2,400 active;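 active means membrane potential signal moves up or down beyond 5 SD from buffer-only wells, on both duplicate plates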
# HEK293 MPD ctr 2-2 = second check of TRPC6 modulator effects in parental HEK293 cells. membrane potential dye fluorescence; after compound, maximal acetylcholine stimulation. AID 488926. 14% of 2,400 active. shares compounds with TRPC6 inhibitor. inhibition, % at 10 µM;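 active means membrane potential signal drops by more than 5 SD from the mean control signal, in both duplicate plates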;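 further: plate controls were acetylcholine ECmax control wells for no effect and buffer only wells for full effect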
# TRPC4/MOR mod = tests whether TRPC6 modulators also affect mouse TRPC4; shares compounds with TRPC6 inhibitor; HEK293 TRPC4/mu-opioid, membrane potential fluorescence; percent change from control (negative = decrease, positive = increase), % at 10 µM; 69% of 2,400 active;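 active means membrane potential signal moved up or down beyond 5 SD of buffer control wells, in both duplicate plates, actives on both sides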;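 further: plate controls were assay buffer wells for no effect and DAMGO maximal-effect wells for full effect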
# TRPC4 ctr inh 2 = second check of whether TRPC6 modulators also affect mouse TRPC4. shares compounds with TRPC6 inhibitor. inhibition, % at 10 µM. HEK293 TRPC4/mu-opioid, membrane potential dye fluorescence; stimulated with maximal-effect DAMGO. 55% of 2,400 active. AID 488928;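 active means drop in membrane potential signal beyond 5 SD of the control wells in both duplicate plates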;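 further: TRPC4 counter screen for TRPC6 hits run under conditions tuned for TRPC6 not TRPC4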
# TRPC6 block conf = confirmation of mouse TRPC6 inhibitors; AID 488960; inhibition, % at 10 µM; 43% of 3,300 active; shares compounds with TRPC6 inhibitor; HEK293-TRPC6, membrane potential dye, ACh-evoked depolarization;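 active means fluorescence ratio falls more than 5 SD below the full-stimulation control mean, in both duplicate runs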;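 further: integrated fluorescence ratio of peak minus minimum over baseline after agonist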
# TRPC6 act conf = mouse TRPC6 activator confirmation; shares compounds with TRPC6 inhibitor; HEK293-TRPC6 membrane potential dye fluorescence, FDSS; activation, % at 10 µM; 11% of 2,800 active; AID 488961;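 active means ratio signal rise beyond 5 SD above unstimulated control wells' mean, seen in both duplicate runs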;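 further: plate controls were buffer EC0 wells for no effect and acetylcholine ECmax response for full effect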
# * marks the source's active call; other numbers are inactive results; i = inactive; / = not tested or not shown; + = active, no number. Sampled rows, rich in hits. Any-hit rate of the full collection: about 2.3%.
SMILES,TRPC4 agonist,TRPC6 inhibitor,TRPC4 block,Yeast superoxide,TRPC4 potent,TRPC6 act,HEK293 MPD ctr-2,HEK293 MPD ctr 2-2,TRPC4/MOR mod,TRPC4 ctr inh 2,TRPC6 block conf,TRPC6 act conf,others
CC(NCCC(Cc1ccccc1)c1ccco1)c1ccccc1 (stereo not given),i,-5.57*,-6*,112.8,i,12.1*,167.0%*,i,42.5%*,39.5%*,i,36.5%*,
Cc1ccc(-n2ncc(C(=O)Nc3cc(Cl)ccc3Cl)c2C2CCNCC2)cc1,i,i,i,95.2,i,i,/,/,/,/,/,/,
CCN(CC)CCCNc1oc(-c2ccc(OC)c(OC)c2)nc1C#N,i,-6.38*,i,94.5,i,i,i,i,i,i,46.5%*,i,
COc1ccc2c(c1)c1c3n2CCN(C)C3=NCC1,i,-12.6*,i,97.0,i,i,-290.0%*,90.0%*,-43.5%*,46.5%*,58.0%*,i,
N=c1c(C(=O)NCc2ccc3c(c2)OCO3)cc2c(=O)n3ccccc3nc2n1CC1CCCO1 (stereo not given),i,i,i,101.6,i,i,/,/,/,/,/,/,
CCCNC(=O)c1ccc(N(Cc2ccccc2)S(C)(=O)=O)cc1,i,i,i,96.4,i,i,/,/,/,/,/,/,
C/C(=N\NC(=S)NCCc1ccccc1)c1ccc(C)cc1,i,-5.3*,i,101.3,i,i,187.0%*,i,-15.0%*,i,i,i,
Fc1ccc2c(c1)Sc1ccc(Cl)cc1CC2N1CCN(CCC2OCCO2)CC1 (stereo not given),i,i,i,94.5,i,i,/,/,/,/,/,/,
CCN(CC)CCn1c2c(c(SCC(=O)NCc3ccccc3)nc1=O)CCCC2,i,i,i,85.8,i,i,/,/,/,/,/,/,
S=c1[nH]nc(-c2ccccc2Cl)n1/N=C/C=C/c1ccco1,i,-5.98*,i,91.0,i,i,i,i,i,i,44.0%*,i,
Clc1c2c(nc3ccccc13)CCC2,i,i,i,90.7,i,i,/,/,/,/,/,/,
CC(C)Cn1c(=O)c(CCC(=O)Nc2ccc(N3CCOCC3)cc2)nc2cc(Cl)ccc21,i,i,i,82.8,i,i,/,/,/,/,/,/,
COc1ccc(Oc2nc(-c3ccccn3)ncc2OC)cc1,i,i,i,98.2,i,i,/,/,/,/,/,/,
COc1ccc(S(=O)(=O)N2CCCCCC2)cc1NC(=O)Cc1ccccc1,i,-8.86*,i,104.8,i,i,i,i,i,i,i,i,
Cc1cc(=O)n2nc(N3CCCC(C(=O)N4CCOCC4)C3)sc2n1 (stereo not given),/,/,/,101.2,/,/,/,/,/,/,/,/,
CC1CN(C(=O)CSc2nnc(-c3ccc(Cl)cc3)n2C)CC(C)O1 (stereo not given),i,-5.15*,i,70.7,i,i,i,i,i,i,i,i,
CN1CCN(c2ccc(NC(=O)COc3ccccc3Cl)cc2)CC1,i,-9.25*,i,110.8,i,i,/,/,/,/,i,i,TRPC4 sel inh 2=58.5%*;TRPC4 spec=-10.6%*;HEK293 MPD ctr 2-1=i;HEK293 MPD ctr-1=-186.0%*
CCOCCCNC(=S)N1C2CCC1CC(NC(=O)Nc1ccc(C(=O)OCC)cc1)C2 (stereo not given),i,-7.17*,i,97.7,i,i,i,i,i,i,66.5%*,/,
O=C(NCCc1ccc(F)cc1)C1CCCCC1,i,i,i,94.5,i,i,/,/,/,/,/,/,
Cc1cc(C)cc(N(C(=O)c2snc(C(N)=O)c2N)C(C(=O)NCC2CCCO2)c2ccc(C)o2)c1 (stereo not given),i,-5.41*,i,99.2,i,i,i,i,18.5%*,40.5%*,i,/,
CCOCCCn1c(=N)c(C(N)=S)cc2c(=O)n3cccc(C)c3nc21,i,-8.93*,i,100.3,i,i,/,/,/,/,i,i,TRPC4 sel inh 2=i;TRPC4 spec=i;HEK293 MPD ctr 2-1=26.5%*;HEK293 MPD ctr-1=-196.5%*
COC(=O)c1ccc(N2CCN(C(=O)c3ccccc3)CC2)c(NC(C)=O)c1,i,i,i,100.7,i,i,/,/,/,/,/,/,
COc1ccccc1NC(=O)CC1COc2ccccc2O1 (stereo not given),i,i,i,80.8,i,i,/,/,/,/,/,/,
Cc1cc(C)cc(NC(=S)N(CCN(C)C)Cc2cccs2)c1,i,i,i,96.1,i,i,/,/,/,/,/,/,
CCN(CC)CCCN(C(=O)c1ccco1)c1nc(-c2ccc(Cl)cc2)cs1,i,-7.45*,i,96.0,i,i,/,/,/,/,60.3%*,i,TRPC4 sel inh 2=26.5%*;TRPC4 spec=-12.8%*;HEK293 MPD ctr 2-1=i;HEK293 MPD ctr-1=-154.0%*
Cc1ccc2nc(C)cc(Nc3ccc4c(c3)OCCO4)c2c1,i,-6.34*,-8*,96.8,i,i,-72.0%*,i,i,67.0%*,64.0%*,i,
CC(CCc1ccccc1)NCc1cccc2ccccc12 (stereo not given),i,-7.36*,i,96.6,i,i,/,/,/,/,67.0%*,/,TRPC4 sel inh 2=i;TRPC4 spec=32.0%*;HEK293 MPD ctr 2-1=i;HEK293 MPD ctr-1=14.7%*
